A short description of assay [1]: Inhibition of baboon liver mitochondrial MAOB. Further details: species or system Papio hamadryas.
The species entered for the next assay is Bos taurus. The assay is described as follows: Inhibition of beef liver mitochondrial MAOB at 200 uM.
A further assay is filed under the species Papio hamadryas. Nature of the assay: Inhibition of baboon liver mitochondrial MAOB at 5.20 uM. The method in brief: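 Time-dependence test: baboon liver mitochondria (0.3 mg protein/mL) were preincubated with inhibitor at 5.20 µM in 100 mM sodium phosphate, pH 7.4, for 0, 15, 30 and 60 min at 37 °C. This was then diluted to 0.15 mg protein/mL with 90 µM MMTP, giving a final inhibitor concentration of 2.60 µM. Incubated 15 min at 37 °C, stopped with perchloric acid, and MMDP⁺ was measured.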

The structures appear in SMILES notation. pKi: −log10 of the molar value. The source made the active and inactive calls. The calls are words filed in the database; no cut-off is given here.

In general, pKi refers to −log10 of the Ki, conventionally taken in molar units.

On to `COc1cccc(-c2ccn(C)c2)c1`, for which, in assay [1], the negative logarithm of the Ki (pKi) is 4.38. In the assay filed under Bos taurus, the outcome was inactive.

`COc1ccc(-c2ccn(C)c2)cc1` had a negative logarithm of the Ki (pKi) in assay [1] of 4.44. In addition, in the assay listed under Bos taurus, the outcome was inactive.

Take `Cn1ccc(-c2ccc(F)cc2)c1`: the negative logarithm of the Ki (pKi) in assay [1] was 4.51. In the assay listed under Bos taurus, the result was inactive.

In turn, `Cc1ccc(-c2ccn(C)c2)cc1` showed a pKi in assay [1] of 4.65. Moreover, in the assay filed under Bos taurus, the outcome was inactive.

As to `Cn1ccc(-c2cccc(Cl)c2)c1`, the pKi in assay [1] was 4.68. Also, in the assay filed under Bos taurus, the result was inactive.

The molecule `Cc1cccc(-c2ccn(C)c2)c1` gave a pKi in assay [1] of 4.25. For the same molecule, the outcome in the assay filed under Bos taurus was inactive.

In assay [1], `Cn1ccc(-c2cccc(Br)c2)c1` had a pKi of 4.84. Further, in the assay filed under Bos taurus, the result was inactive.

In assay [1], `Cn1ccc(-c2cccc(F)c2)c1` had a pKi of 4.41. Besides, the outcome in the assay filed under Bos taurus was inactive.

`Cn1ccc(-c2cccc(C(F)(F)F)c2)c1` had a pKi in assay [1] of 5.18. Further, the outcome in the assay filed under Bos taurus was inactive.

`Cn1ccc(-c2ccc(Br)cc2)c1` showed a negative logarithm of the Ki (pKi) in assay [1] of 5.18. In addition, the result in the assay listed under Bos taurus was inactive.

In assay [1], `Cn1ccc(-c2ccc(C(F)(F)F)cc2)c1` gave a negative-log Ki (pKi) of 5.89. Besides, the outcome in the assay filed under Bos taurus was inactive. Moreover, the outcome in the assay listed under Papio hamadryas was Active.

The molecule `Cn1ccc(-c2ccccc2)c1` showed a pKi in assay [1] of 3.93. Besides, the outcome in the assay filed under Bos taurus was inactive.

`Cn1ccc(-c2ccc(Cl)cc2)c1` gave a pKi in assay [1] of 4.74. Besides, the result in the assay listed under Bos taurus was inactive.

(Values after ChEMBL document CHEMBL1141616, “Structure-activity relationships in the inhibition of monoamine oxidase B by 1-methyl-3-phenylpyrroles” (Bioorg Med Chem, 2008).)
